C2C12 statin: suppressors of simvastatin-induced myotoxicity in C2C12 myotubes | ATP luminescence, 48 h; scaled: DMSO 0, geranylgeraniol control 100 | rescue of ATP level, % at 7.49 µM | 330,000 compounds, 0.78% hits | AID 602340;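 active means mean ATP rescue above about 67%, or every replicate alone reaching that limit, limit read from the data, passing the limit was not always enough; inconclusive means no clear call, values can overlap the other calls; inactive means mean under the limit and some replicate under it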;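 further: myotubes were challenged with 10 µM simvastatin during compound exposure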
E-sel inducer: E-selectin induction on HUVECs; P16581; activation, % at 7.58 µM; AID 686992; HUVEC E-selectin immunofluorescence imaging; normalized: neutral wells 0, TNF-alpha wells 100; 260,000 compounds, 0.37% hits;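 active means mean E-selectin-positive cell signal at least 10% of the positive control, reached in at least 60% of replicates, without over 20% cell loss; inconclusive means no rule given, readout overlaps actives, possibly toxicity-flagged; inactive means the rest, including those meeting only one limit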
Target sequence (P16581 whole entry, looked up): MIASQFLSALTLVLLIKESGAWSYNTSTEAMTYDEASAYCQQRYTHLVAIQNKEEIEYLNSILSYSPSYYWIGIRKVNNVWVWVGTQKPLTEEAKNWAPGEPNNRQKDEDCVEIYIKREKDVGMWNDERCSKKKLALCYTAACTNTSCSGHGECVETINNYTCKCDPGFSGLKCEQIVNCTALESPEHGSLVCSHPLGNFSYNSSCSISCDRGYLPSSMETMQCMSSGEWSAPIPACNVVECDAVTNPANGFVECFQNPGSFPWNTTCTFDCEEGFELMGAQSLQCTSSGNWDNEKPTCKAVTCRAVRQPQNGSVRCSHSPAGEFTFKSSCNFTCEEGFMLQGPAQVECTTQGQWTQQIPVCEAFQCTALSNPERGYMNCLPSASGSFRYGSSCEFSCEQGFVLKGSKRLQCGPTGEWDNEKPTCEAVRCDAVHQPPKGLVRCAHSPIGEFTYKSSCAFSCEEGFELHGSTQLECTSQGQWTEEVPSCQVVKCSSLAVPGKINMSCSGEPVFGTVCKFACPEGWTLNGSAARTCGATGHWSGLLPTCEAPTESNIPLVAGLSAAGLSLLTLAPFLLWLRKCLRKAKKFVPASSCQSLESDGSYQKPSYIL
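Assay system: HUVEC primary endothelial cells. Input: 3,000 HUVEC seeded per well. Doses: one compound dose added by pin transfer. Read-out basis: % PE-positive cells. Benchmarks: TNF-alpha high, DMSO low. Detection: immunofluorescence imaging. Buffer or medium: EGM-2, gelatin.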
DENV2 CPE rescue: DENV2-induced cell death inhibition | 350,000 compounds, 1.7% hits | CPE inhibition, % at 9.99 µM | DENV2-infected cells, cytopathic effect rescue, plate reader; in the data active means CPE inhibition above about 20%, passing the limit was not always enough; inconclusive means no clear call, values can overlap the other calls; tested in BHK-21 cells
Numbers stand for hits; i = inactive; ? = inconclusive; nt = not tested or not shown; ! = not confirmed by another sample. This is a sample that favours compounds with a hit; in the whole collection about 2.2% have one here.

SMILES	C2C12 statin	E-sel inducer	DENV2 CPE rescue
COc1ccc(NC(=O)c2cc(S(=O)(=O)N3CCCCC3)c[nH]2)cc1	i	111.1	i
C[C@H](CO)N1C[C@H](C)[C@H](CN(C)C(=O)Nc2ccc3c(c2)OCO3)Oc2ccc(NC(=O)C3CC3)cc2CC1=O	i	i	i
C[C@H]1CN([C@@H](C)CO)C(=O)c2cc(NS(=O)(=O)c3ccc(Cl)cc3)ccc2O[C@H]1CN(C)S(=O)(=O)c1cn(C)cn1	i	i	i
Cc1ccc(S(=O)(=O)Nc2ccc3c(c2)CC(=O)N([C@@H](C)CO)C[C@H](C)[C@H](CN(C)C(=O)NC2CCCCC2)O3)cc1	i	i	i
O=C(C1CC1)N1CC(=O)N2[C@H](CO)[C@H](c3ccc(C#Cc4cccc(F)c4)cc3)[C@@H]2C1	nt	i	?
Cc1noc(C)c1NC(=O)N(C)C[C@H]1OCCCC[C@H](C)Oc2ccc(NS(=O)(=O)c3c(C)noc3C)cc2C(=O)N([C@H](C)CO)C[C@@H]1C	i	i	34
C/C=C/c1ccc([C@H]2[C@@H](CN(C)C(C)=O)N(C(=O)NCCC)[C@H]2CO)cc1	i	i	nt
CC(C)C(=O)Nc1ccc2c(c1)C(=O)N(C)[C@H]1CC[C@@H](CC(=O)NCC3CC3)O[C@H]1CO2	i	i	i
CC(C)CN(C[C@H]1N[C@H](CO)[C@H]1c1ccccc1)C(=O)CN(C)C	i	i	i
CC(C)NC(=O)N[C@@H]1CC[C@H](CCn2cc(-c3ccc(F)cc3)nn2)O[C@H]1CO	i	i	i
Cn1c(SCC(=O)Nc2ccccc2C(F)(F)F)nc2c(c1=O)SCC2	i	i	i
COC(=O)[C@H]1[C@H](CO)[C@H]2Cn3c(ccc(/C=C/c4ccccc4)c3=O)[C@H]2N1CC1CCCCC1	i	i	nt
CO[C@@H]1CN(C)C(=O)c2cc(NC(=O)c3ccccc3F)ccc2OC[C@H](C)N(CC2CC2)C[C@@H]1C	i	i	42.6
CC(=O)N1CCCCN2[C@H](CO)[C@@H](c3ccc(C#Cc4ccccc4F)cc3)[C@H]2C1	nt	i	24
C[C@H]1CN([C@@H](C)CO)C(=O)Cc2cc(NS(=O)(=O)c3ccc(Cl)cc3)ccc2O[C@H]1CN(C)S(=O)(=O)c1ccc(Cl)cc1	i	i	i
CN(C)C(=O)C[C@@H]1CC[C@@H]2[C@@H](COc3ccc(NC(=O)NCc4ccccc4)cc3C(=O)N2C)O1	i	i	i
CCN1CCN(c2nc3ccccc3n3cnnc23)CC1	i	i	i
C[C@@H]1CN([C@@H](C)CO)C(=O)Cc2cc(NC(=O)Nc3ccc(C(F)(F)F)cc3)ccc2O[C@@H]1CN(C)Cc1ccncc1	i	nt	i
CO[C@@H](CN(C)S(=O)(=O)c1ccc(C)cc1)[C@H](C)CN(Cc1ccccc1Cl)[C@H](C)CO	i	i	i
C[C@@H]1CN([C@@H](C)CO)C(=O)c2cc(NS(C)(=O)=O)ccc2O[C@@H](C)CCCCO[C@H]1CN(C)S(=O)(=O)c1ccc(F)cc1	i	i	67
Cc1ccc(S(=O)(=O)Nc2ccc3c(c2)C(=O)N([C@H](C)CO)C[C@@H](C)[C@H](CN(C)S(C)(=O)=O)OCCCC[C@@H](C)O3)cc1	nt	i	36.0
c1ccc2c(c1)ccc1ccccc12	i	nt	i
CC(=O)N1N=C(c2ccc(C)o2)CC1c1ccc(Br)cc1 (centres undefined)	i	nt	nt
C[C@H]1CN([C@@H](C)CO)C(=O)c2cccc(NC(=O)Nc3ccc4c(c3)OCO4)c2O[C@@H]1CN(C)CC1CCCCC1	86	i	i
O=C(Nc1ccc(S(=O)(=O)NC2=NCCCCC2)cc1)c1ccc([N+](=O)[O-])s1	86	i	i
SMILES	C2C12 statin	E-sel inducer	DENV2 CPE rescue
Cc1cccc(N2C(=O)C3CCC(c4ccccc4)CC3C2=O)c1 (centres undefined)	nt	i	i
O=C(Nc1cc(C(F)(F)F)ccc1N1CCOCC1)C1=NN(c2ccccc2)C(=O)CC1	i	nt	i
COc1cc(OC)cc(C(=O)Nc2ccccc2C(=O)N2CCCC2)c1	114.8	nt	nt
O=C(O)C[C@H]1C[C@@H]2c3cc(NC(=O)Cc4ccncc4)ccc3O[C@@H]2[C@H](CO)O1	nt	i	i
COC(=O)CCC(=O)Nc1sc(Cc2ccccc2)c(C)c1C(N)=O	nt	nt	i
CC(=O)N1CC2(C1)[C@H](c1ccc(-c3ccc(F)cc3)cc1)[C@@H](CO)N2C(C)=O	nt	i	i
CN(C)C(=O)C[C@H]1CC[C@H]2[C@@H](COc3ccc(NC(=O)c4cnccn4)cc3C(=O)N2C)O1	i	i	59.7
CC=Cc1ccc2n(c1=O)C[C@H]1[C@H](CO)[C@@H](C(=O)N[C@@H](C)c3ccccc3)N(C(=O)c3cnccn3)[C@@H]21 (mixture of isomers)	i	i	i
COc1cc2nc3n(c(=O)c2cc1OC)-c1cc2ccccc2cc1C(=O)NC3Cc1ccccc1 (centres undefined)	i	i	i
Cc1ccc(NC(=O)c2nc[nH]c2C(=O)N[C@@H](C)C(=O)OC(C)(C)C)cc1	i	i	98
CCCNC(=O)C[C@H]1CC[C@H]2[C@H](COc3ccc(NC(=O)c4cccc(F)c4)cc3C(=O)N2C)O1	i	i	i
CC(=O)N(C)C[C@@H]1Oc2cc(C#CC(C)(C)O)ccc2S(=O)(=O)N([C@H](C)CO)C[C@H]1C	i	i	i
C[C@@H]1CCCCO[C@@H](CN(C)C(=O)Nc2ccc(C(F)(F)F)cc2)[C@H](C)CN([C@@H](C)CO)C(=O)c2cc(NS(=O)(=O)c3ccc(F)cc3)ccc2O1	nt	nt	61
COCC#Cc1ccc([C@H]2[C@H]3CN(S(=O)(=O)c4cccc(OC)c4)CCCCN3[C@H]2CO)cc1	nt	i	23
CN(C)S(=O)(=O)N1CCN(C(=O)N2CCCCC2)CC1	i	nt	nt
CCS(=O)(=O)N1CCCCN2[C@H](CO)[C@@H](c3ccc(-c4ccc(C#N)cc4)cc3)[C@@H]2C1	i	i	65
CCOc1ccc(NC(=O)CN(Cc2ccccc2)S(C)(=O)=O)cc1	110.2	nt	nt
CC(=O)Nc1cccc(NC(=O)CSc2ncc(C(=O)Nc3ccc(F)cc3)c(=O)n2C)c1	i	i	i
COc1cccc(-c2cnc3c(c2)C(=O)N([C@H](C)CO)C[C@@H](C)[C@@H](CN(C)C(=O)Nc2c(C)noc2C)O3)c1	i	i	i
C[C@@H]1CN([C@H](C)CO)C(=O)Cc2cc(NS(=O)(=O)c3ccccc3)ccc2O[C@H]1CN(C)Cc1ccc(Cl)c(Cl)c1	i	i	32.6
CN1c2ccc(-c3cccc(C#N)c3)cc2[C@@H]2[C@@H](CCN2C(=O)Nc2cc(F)ccc2F)[C@@H]1CO	i	i	i
CC(=O)Nc1ccc2c(c1)C(=O)N(C)[C@H]1CC[C@H](CC(=O)N3CCc4ccccc4C3)O[C@H]1CO2	i	i	i
COc1ccccc1C#Cc1ccc2c(c1)[C@@H]1[C@@H](CCN1C(=O)Cc1ccccc1)[C@@H](CO)N2	i	i	i
Cc1ccccc1-c1cnc2c(c1)C(=O)N([C@@H](C)CO)C[C@@H](C)[C@H](CN(C)CC1CCOCC1)O2	i	nt	nt
O=C(NCc1ccccc1)C1=C[C@@H](C2CC2)C[C@@H](OCCCCO)O1	i	i	i
SMILES	C2C12 statin	E-sel inducer	DENV2 CPE rescue
Cc1ccc(C(=O)Nc2ccc(N3CCN(C)CC3)cc2)cc1C	i	nt	26.8
C[C@@H]1CN([C@H](C)CO)C(=O)c2cc(C#Cc3ccccn3)cnc2O[C@H]1CN(C)Cc1ccncc1	i	i	i
CC(NC(=O)/C(C#N)=C/c1ccc([N+](=O)[O-])o1)c1ccccc1 (centres undefined)	i	42	i
CCCNC(=O)N(C)C[C@H]1Oc2cc(C#CCN(C)C)ccc2S(=O)(=O)N([C@@H](C)CO)C[C@@H]1C	i	i	i
COc1ccccc1N(CC(=O)NCCSc1ccccn1)S(=O)(=O)c1ccccc1	i	37	i
COCC(=O)Nc1ccc2c(c1)C(=O)N(C)[C@@H]1CC[C@@H](CC(=O)Nc3ccccc3)O[C@H]1CO2	i	i	i
O=C(N1CCCCCC1)N1CCN(S(=O)(=O)N2CCCCC2)CC1	101	nt	nt
